Screening data deposited in PubChem BioAssay by several laboratories.
Mdm2 MdmX PPI: inhibitors of human Mdm2-MdmX association, primary screen, cell-based, luminescence, split luciferase, SaOS-2, uHTS. Protein Mdm4 (Homo sapiens) + E3 ubiquitin-protein ligase Mdm2 (Homo sapiens), …. SaOS-2 split-luciferase Mdm2/MdmX complementation. inhibition, % at 8 µM. hit rate 3% among 330,000. AID 485346, 2010;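 active means inhibition of at least 50% at 8 µM in the primary screen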
UPR XBP1 act: activators of adaptive XBP1 UPR arm, primary screen, cell-based, CHO-XBP1 luciferase reporter, luminescence, uHTS | activation, % at 20 µM | hit rate 0.33% among 330,000 | IRE1-XBP1 UPR activation; percent of tunicamycin response, DMSO as zero;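 active means versus positive control, 20 µM dose yields 30% or more activation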
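Material – CHO cell line with stable XBP1 luciferase reporter · Buffer or medium – F12 plus 10% FBS · Compound – single point, 20 µM final compound, 1% DMSO · Schedule – 16-18 h cell attachment at 37 °C, then 6 h compound exposure · Signal – Steady-Glo luminescence read · Benchmarks – high control tunicamycin 10 µg/mL final, low control DMSO vehicle only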
Exocytosis inh: LAMP-1 surface exposure blockers, TALL-104 cells – cell-based, flow cytometry, MLPCN library, primary screen; AID 651702, 2012; inhibition, % at 10 µM; TALL-104 LAMP-1 surface exposure; cells stimulated with thapsigargin and PMA; hit rate 0.66% among 360,000;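 active means inhibition above about 55%, limit read from the data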
ABHD5-PLIN5 inh: ABHD5-PLIN5 interaction inhibitors, primary screen, cell lysate, split luciferase complementation, luminescence; Perilipin-5 (Homo sapiens) + 1-acylglycerol-3-phosphate O-acyltransferase ABHD5 (Homo …; Split G. princeps luciferase complementation, 4 h; inhibition, % at 4 µM; hit rate 0.78% among 360,000;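 active means inhibition above the mean inhibition across every tested compound plus 3 SD, cut at about 22% in these data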
Target sequence (Q00G26 whole entry, looked up): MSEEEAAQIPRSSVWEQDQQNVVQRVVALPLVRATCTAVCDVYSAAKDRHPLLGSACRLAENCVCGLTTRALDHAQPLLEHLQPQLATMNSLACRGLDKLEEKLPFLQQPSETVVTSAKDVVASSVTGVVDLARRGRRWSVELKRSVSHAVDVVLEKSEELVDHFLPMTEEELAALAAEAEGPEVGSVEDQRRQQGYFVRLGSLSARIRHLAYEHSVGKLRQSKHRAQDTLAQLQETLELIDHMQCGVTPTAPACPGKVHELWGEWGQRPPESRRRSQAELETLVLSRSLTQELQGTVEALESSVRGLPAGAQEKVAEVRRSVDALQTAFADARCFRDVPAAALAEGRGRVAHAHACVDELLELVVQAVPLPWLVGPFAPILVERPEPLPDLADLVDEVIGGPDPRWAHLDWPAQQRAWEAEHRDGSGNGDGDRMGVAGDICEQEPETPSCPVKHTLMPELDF
Target sequence (Q8WTS1 whole entry, looked up): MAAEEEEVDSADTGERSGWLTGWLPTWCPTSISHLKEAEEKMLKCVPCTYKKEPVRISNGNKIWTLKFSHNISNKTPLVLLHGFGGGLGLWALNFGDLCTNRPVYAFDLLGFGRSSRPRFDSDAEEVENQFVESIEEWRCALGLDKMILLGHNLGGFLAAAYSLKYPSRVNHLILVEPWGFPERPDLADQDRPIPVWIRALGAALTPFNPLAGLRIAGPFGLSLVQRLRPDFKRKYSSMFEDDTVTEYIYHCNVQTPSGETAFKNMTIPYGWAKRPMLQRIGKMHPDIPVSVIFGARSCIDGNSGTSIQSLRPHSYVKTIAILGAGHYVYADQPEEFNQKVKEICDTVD
UPR CHOP act: activators of apoptotic CHOP UPR arm, primary screen, cell-based, CHO-CHOP luciferase reporter, luminescence, uHTS; UPR activation; percent of tunicamycin response over DMSO baseline; activation, % at 10 µM; hit rate 0.34% among 330,000; AID 449763, 2010;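 active means at 10 µM dose, activation of 40% or more, normalized to positive control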
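Test system: CHO-CHOP cells, stable luciferase reporter of PERK-eIF2a-CHOP signalling | Quantity: 500 CHO-CHOP cells per well | Buffer or medium: F12 plus 10% serum | Compound dosing: 10 µM single point, 0.5% DMSO | Schedule: 6 h compound treatment, 37 °C | Signal: Luciferase luminescence | Control set: Tunicamycin high control, DMSO low control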
XBP1 UPR conf: IRE1-XBP1 UPR arm activators, confirmation, cell-based, CHO-XBP1 luciferase reporter, luminescence, single concentration. shares compounds with UPR XBP1 act. activation, % at 20 µM. hit rate 63% among 1,000;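 active means reporter signal at least 30% of the positive control's activation in two or more of four replicate wells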
Mdm2 MdmX conf: Mdm2-MdmX complex disruptors, retested hits, confirmation, luminescence, single concentration. hit rate 55% among 10,000. AID 489028, 2010. shares compounds with Mdm2 MdmX PPI. Mdm2-MdmX binding, luminescent assay. inhibition, % at 8 µM; in the data active means inhibition above about 40%
FLuc counter: full-length luciferase signal inhibition, confirmation, counter-screen for Mdm2/MdmX interaction inhibitor project, cell-based, single concentration, SaOS-2. hit rate 77% among 6,200. AID 504607, 2011. shares compounds with Mdm2 MdmX PPI. inhibition, % at 8 µM. SaOS-2 full-length luciferase counterscreen, luminescence;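 active means mean inhibition at 8 µM reaching about 37%, which flags the compound as non-specific, limit read from the data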;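 further: p53-null SaOS-2 cells with luciferase driven by a doxycycline-inducible promoter; compound on cells about two nights before reading with doxycycline added after day one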
Large screens that a line does not name were inactive (follow-up assays come after a bar, where shown). The list is not random: actives were taken first. Their share in the collection is about 4%.

CN1CCN(c2ccc(S(=O)(=O)N3CCCCC3)cc2NC(=O)Cc2c(F)cccc2Cl)CC1	none
CC(=O)Nc1nc2ccc(NC(=O)c3ccco3)cc2s1	none
Cc1cc(C)c2cc(C#N)c(NCCNC(=S)NCCCN3CCOCC3)nc2c1	none
COc1ccc(/C=N/Nc2nnc(-c3ccccc3)c(=O)[nH]2)cc1	Mdm2 MdmX PPI 76, UPR XBP1 act 49 | XBP1 UPR conf 73 | Mdm2 MdmX conf inactive
CC(C)C(=O)N1CCN(c2c(Cl)cccc2[N+](=O)[O-])CC1	none
Cc1nc(Sc2nnnn2C)c2c3c(sc2n1)CCC3	Mdm2 MdmX PPI 97, UPR XBP1 act 37 | XBP1 UPR conf inactive | Mdm2 MdmX conf 93 | FLuc counter 63
O=c1cc(CN2CCN(c3ccc(F)cc3)CC2)c2cc3c(cc2o1)CCCC3	Mdm2 MdmX PPI 68, UPR XBP1 act 100 | XBP1 UPR conf 96 | Mdm2 MdmX conf inactive
Cc1cc(C)c(OCC(=O)OCC(=O)N2CCN(C(=O)c3ccco3)CC2)c(C)c1	none
C[C@H](NC(=O)c1nc[nH]c1C(=O)NCCCCCN)C(=O)OCc1ccccc1	none
COc1ccc(C(=O)NC(=S)NNC(=O)[C@H]2C[C@@H]2c2ccccc2)cc1OC	Mdm2 MdmX PPI 62.4, UPR XBP1 act 64.6 | XBP1 UPR conf inactive | Mdm2 MdmX conf inactive
O=C(CSc1nnc(CNc2ccc(F)cc2)n1Cc1ccco1)N1CCOCC1	none
COc1ccc2cc1Oc1ccc(cc1)C[C@H]1c3c(cc(OC)c4c3Oc3c(ccc5c3[C@H](C2)N(C)CC5)O4)CCN1C	Mdm2 MdmX PPI 100, UPR XBP1 act 68 | XBP1 UPR conf 52 | Mdm2 MdmX conf 42 | FLuc counter inactive
CC(NCC(O)COCCC12CC3CC(CC(C3)C1)C2)c1ccccc1 (centres undefined)	Mdm2 MdmX PPI 100, UPR XBP1 act 51 | XBP1 UPR conf 51 | Mdm2 MdmX conf 99 | FLuc counter 37
CCOc1cccc2sc(N(CCN(C)C)C(=O)c3ccc4c(c3)OCCO4)nc12	none
COc1ccc(/C=N/NC(=O)c2cccc([N+](=O)[O-])c2)c2ccccc12	Mdm2 MdmX PPI 86, UPR XBP1 act 77 | XBP1 UPR conf 34 | Mdm2 MdmX conf inactive
Cn1c(/C=C/c2ccc(Cl)cc2Cl)c([N+](=O)[O-])c(=O)n(C)c1=O	Mdm2 MdmX PPI 100, UPR XBP1 act 38 | XBP1 UPR conf 39 | Mdm2 MdmX conf 76 | FLuc counter inactive
CCc1nc(N2CCN(C(=O)c3ccccc3)CC2)c2c3c(sc2n1)CCCC3	none
CC(=O)O[C@@H]1[C@@H](O)[C@@H](O)[C@H](Oc2c(-c3ccc(O)cc3)oc3c(CC=C(C)C)c(O)cc(O)c3c2=O)O[C@H]1C	none (no result: Exocytosis inh, ABHD5-PLIN5 inh)
COc1cc(NC(=O)c2cccs2)ccc1NC(=O)c1cc2ccccc2o1	Mdm2 MdmX PPI 88.6, UPR XBP1 act 68.7 | XBP1 UPR conf 37.0 | Mdm2 MdmX conf 52.4 | FLuc counter 116.7
O=C(Nc1ccc(-c2nc3ccccc3o2)cc1)c1ccc(N2CCOCC2)c([N+](=O)[O-])c1	none
c1cc2c3c(cccc3c1)NC1(CCCC1)N2	none (no result: Mdm2 MdmX PPI, UPR XBP1 act, UPR CHOP act)
Cn1cc(/C=C(\C#N)C(=O)Nc2cccc([N+](=O)[O-])c2)c2ccccc21	Mdm2 MdmX PPI 66, UPR XBP1 act 79 | XBP1 UPR conf 73 | Mdm2 MdmX conf inactive
Oc1ccc(/C=N/Nc2nc(N3CCCCCC3)nc(N3CCCCCC3)n2)c(O)c1	Mdm2 MdmX PPI 66, UPR XBP1 act 39 | XBP1 UPR conf inactive | Mdm2 MdmX conf inactive
O=C(CSc1nnc(CNC(=O)c2ccccc2F)o1)NC1CCCC1	none
O=C(Oc1ccc(N(Cc2cccs2)C2=NS(=O)(=O)c3ccccc32)cc1)c1ccc(Cl)cc1	none
CCOC(=O)/C=c1\s/c(=C\c2ccc(C(=O)OC)cc2)c(=O)n1CC(=O)Nc1ccccc1	Mdm2 MdmX PPI 62, UPR XBP1 act 92 | XBP1 UPR conf inactive | Mdm2 MdmX conf inactive
CC[C@]12c3[nH]c4ccc(OC)cc4c3CCN1C(=O)C(CC(=O)NC/C=C(\C)CCC=C(C)C)C[C@@H]2C(=O)N1CCN(C(=O)C2CC2)CC1 (some centres undefined)	none
O=C(CCCOc1ccccc1)N1CCCc2ccccc21	none
C[C@]12CCC3C(CC[C@H]4CCCC[C@]34C)C1CC[C@@]2(O)CNCCO (some centres undefined)	Mdm2 MdmX PPI 98, UPR XBP1 act 33 | XBP1 UPR conf inactive | Mdm2 MdmX conf 79 | FLuc counter 42
COc1cc(/C=C/c2ccc3cccc(O)c3n2)cc(OC)c1OC	Mdm2 MdmX PPI 84, UPR XBP1 act 77, UPR CHOP act 339 | XBP1 UPR conf inactive | Mdm2 MdmX conf 76 | FLuc counter inactive
CCN1C(=NCCCCO)N[C@@H](c2cccc(F)c2)C(C(=O)OC)=C1C	none
COC(=O)c1c(C)oc2ccc(N(C(=O)Oc3ccccc3)S(=O)(=O)c3ccc(Cl)c([N+](=O)[O-])c3)cc12	Mdm2 MdmX PPI 96, UPR XBP1 act 32 | XBP1 UPR conf 139 | Mdm2 MdmX conf inactive
CC1(C)CC[C@@]23CC[C@]4(C)[C@@](OC2=O)(C3C1)[C@H]1O[C@H]1C1[C@@]2(C)CC[C@H](O)C(C)(C)C2CC[C@]14C (some centres undefined)	Mdm2 MdmX PPI 75, UPR XBP1 act 50 (no result: Exocytosis inh, ABHD5-PLIN5 inh) | XBP1 UPR conf 46 | Mdm2 MdmX conf inactive
O=C1C=C(c2cccc(O)c2)C[C@@H](c2ccc(F)cc2)C1	none
c1ccc(-c2sc3ccccc3c2-c2ccc(OCCN3CCCC3)cc2)cc1	Mdm2 MdmX PPI 100.5, UPR XBP1 act 32.3 | XBP1 UPR conf inactive | Mdm2 MdmX conf 45.9 | FLuc counter 58.0
